# Measured values taken from ChEMBL document CHEMBL4020827, “Targeting Multiple Effector Pathways in Pancreatic Ductal Adenocarcinoma with a G-Quadruplex-Binding Small Molecule” (J Med Chem, 2018).
# Tests used:
# [1] = system: A549; test: Growth inhibition of human A549 cells after 96 hrs by SRB assay; type: functional, cell-based; settings: A549, 96 h
# Summary of the method: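 Cell lines kept at 37 °C, 5% CO2 in medium with 10% FBS and 2 mM L-glutamine. Compound dissolved in water, filter-sterilised, 10 mM stock diluted into media. Growth read by 96 h sulforhodamine B assay, absorbance at 540 nm. IC50 taken from mean absorbance per concentration as % of untreated wells, >3 individual determinations with standard deviations.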
# [2] = system: WI-38; test: Growth inhibition of human WI38 cells after 96 hrs by SRB assay; type: cell-based; settings: WI-38, 96 h
# [3] = system: MIA PaCa-2; test: Antitumor activity against human MIAPaCa2 cells xenografted in CD-1 nude mouse assessed as change in tumor volume at 10 mg/kg, iv administered twice weekly for 4 weeks measured on day 29 relative to control; type: functional
# Summary of the method: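 Female CD-1 nude mice (2-3 months, 20−25 g) given 5 x 10^6 MIA PaCa-2 cells subcutaneously in right flank with Matrigel; dosing began once tumors were established (approx. 13 days, mean 0.05 cm3). Eight mice/group, IV in saline twice weekly for 28 days (8 doses) against a saline group. Tumors measured by calliper (length × width × height × π/6), with body weight. Student's t test.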
# [4] = system: Mus musculus; test: Hepatotoxicity in CD-1 nude mouse xenografted with human MIAPaCa2 cells at 15 mg/kg, iv administered twice weekly for 4 weeks by hematoxylin and eosin staining based assay; type: toxicity, organism-based; settings: in vivo, 672 h
# [5] = system: PANC-1; test: Effect on AKT1 gene expression in human PANC1 cells at 400 nM after 6 hrs by RNA sequence analysis relative to control; type: functional
# Summary of the method: (§1)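 PANC-1 (0.35 x 10^6) or MIA PaCa-2 (1.5 x 10^6) cells seeded overnight in 60 mm plates, then exposed to 400 nM compound for 6 or 24 h; untreated cells as controls. Cells were mycoplasma-free and STR-certified. Differential expression by RNA-seq, called at FDR < 0.1.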
# [6] = system: PANC-1; test: Effect on AKT1S1 gene expression in human PANC1 cells at 400 nM after 6 hrs by RNA sequence analysis relative to control; type: functional; summary of the method: as §1
# [7] = system: PANC-1; test: Effect on CBFA2T3 gene expression in human PANC1 cells at 400 nM after 6 hrs by RNA sequence analysis relative to control; type: functional; summary of the method: as §1
# [8] = system: PANC-1; test: Effect on CTBP1 gene expression in human PANC1 cells at 400 nM after 6 hrs by RNA sequence analysis relative to control; type: functional; summary of the method: as §1
# [9] = system: PANC-1; test: Effect on GLI2 gene expression in human PANC1 cells at 400 nM after 6 hrs by RNA sequence analysis relative to control; type: functional; summary of the method: as §1
# [10] = system: PANC-1; test: Effect on GLI4 gene expression in human PANC1 cells at 400 nM after 6 hrs by RNA sequence analysis relative to control; type: functional; summary of the method: as §1
# [11] = system: PANC-1; test: Effect on IQSEC1 gene expression in human PANC1 cells at 400 nM after 6 hrs by RNA sequence analysis relative to control; type: functional
# [12] = system: PANC-1; test: Effect on mLST8 gene expression in human PANC1 cells at 400 nM after 6 hrs by RNA sequence analysis relative to control; type: functional
# [13] = system: PANC-1; test: Effect on PRKCZ gene expression in human PANC1 cells at 400 nM after 6 hrs by RNA sequence analysis relative to control; type: functional
# Summary of the method: (§2)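 RNA-seq: cells seeded overnight in 60 mm plates (PANC-1 0.35 x 10^6, MIA PaCa-2 1.5 x 10^6 cells/well), then exposed to 400 nM compound for 6 or 24 h against untreated controls. Cell lines mycoplasma-free by RNA-capture ELISA and STR-profiled. Differentially expressed genes called at FDR < 0.1.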
# [14] = system: PANC-1; test: Effect on RPTOR gene expression in human PANC1 cells at 400 nM after 6 hrs by RNA sequence analysis relative to control; type: functional; summary of the method: as §2
# [15] = system: PANC-1; test: Effect on TEAD4 gene expression in human PANC1 cells at 400 nM after 6 hrs by RNA sequence analysis relative to control; type: functional; summary of the method: as §2
# [16] = system: PANC-1; test: Effect on TP73 gene expression in human PANC1 cells at 400 nM after 6 hrs by RNA sequence analysis relative to control; type: functional; summary of the method: as §2
# [17] = system: MIA PaCa-2; test: Effect on AKT1S1 gene expression in human MIAPaCa2 cells at 400 nM after 6 hrs by RNA sequence analysis relative to control; type: functional; summary of the method: as §1
# [18] = system: MIA PaCa-2; test: Effect on GLI1 gene expression in human MIAPaCa2 cells at 400 nM after 6 hrs by RNA sequence analysis relative to control; type: functional; summary of the method: as §1
# [19] = system: MIA PaCa-2; test: Effect on mLST8 gene expression in human MIAPaCa2 cells at 400 nM after 6 hrs by RNA sequence analysis relative to control; type: functional; summary of the method: as §2
# [20] = system: MIA PaCa-2; test: Effect on PARD6A gene expression in human MIAPaCa2 cells at 400 nM after 6 hrs by RNA sequence analysis relative to control; type: functional
# [21] = system: MIA PaCa-2; test: Effect on TEAD4 gene expression in human MIAPaCa2 cells at 400 nM after 6 hrs by RNA sequence analysis relative to control; type: functional; summary of the method: as §2
# [22] = system: PANC-1; test: Effect on AKT1S1 gene expression in human PANC1 cells at 400 nM after 24 hrs by RNA sequence analysis relative to control; type: functional; summary of the method: as §1
# [23] = system: PANC-1; test: Effect on CBFA2T3 gene expression in human PANC1 cells at 400 nM after 24 hrs by RNA sequence analysis relative to control; type: functional; summary of the method: as §1
# [24] = system: PANC-1; test: Effect on IGF2 gene expression in human PANC1 cells at 400 nM after 24 hrs by RNA sequence analysis relative to control; type: functional; summary of the method: as §1
# [25] = system: PANC-1; test: Effect on PAK1 gene expression in human PANC1 cells at 400 nM after 24 hrs by RNA sequence analysis relative to control; type: functional
# [26] = system: PANC-1; test: Effect on PCK2 gene expression in human PANC1 cells at 400 nM after 24 hrs by RNA sequence analysis relative to control; type: functional
# [27] = system: PANC-1; test: Effect on PFKFB4 gene expression in human PANC1 cells at 400 nM after 24 hrs by RNA sequence analysis relative to control; type: functional
# [28] = system: PANC-1; test: Effect on TP73 gene expression in human PANC1 cells at 400 nM after 24 hrs by RNA sequence analysis relative to control; type: functional; summary of the method: as §2
# [29] = system: MIA PaCa-2; test: Effect on AKT1 gene expression in human MIAPaCa2 cells at 400 nM after 24 hrs by RNA sequence analysis relative to control; type: functional; summary of the method: as §1
# [30] = system: MIA PaCa-2; test: Effect on IGF2 gene expression in human MIAPaCa2 cells at 400 nM after 24 hrs by RNA sequence analysis relative to control; type: functional; summary of the method: as §1
# [31] = system: MIA PaCa-2; test: Effect on PAK1 gene expression in human MIAPaCa2 cells at 400 nM after 24 hrs by RNA sequence analysis relative to control; type: functional
# [32] = system: MIA PaCa-2; test: Effect on PIK3R3 gene expression in human MIAPaCa2 cells at 400 nM after 24 hrs by RNA sequence analysis relative to control; type: functional
# [33] = system: MIA PaCa-2; test: Effect on SHANK2 gene expression in human MIAPaCa2 cells at 400 nM after 24 hrs by RNA sequence analysis relative to control; type: functional; summary of the method: as §2
# [34] = system: MIA PaCa-2; test: Effect on TEAD2 gene expression in human MIAPaCa2 cells at 400 nM after 24 hrs by RNA sequence analysis relative to control; type: functional; summary of the method: as §2
compound,measurement,setting,value
O=C1c2ccc3c4c(c(NCCN5CCCC5)cc(c24)C(=O)N1CCCN1CCOCC1)C(=O)N(CCCN1CCOCC1)C3=O,IC50,[1],24 nM
same,IC50,[2],1190 nM
same,Activity,[3],-53.3%
same,Activity,[4],Non-Toxic
same,log2FC,[5],-0.18
same,log2FC,[6],-0.11
same,log2FC,[7],-2.18
same,log2FC,[8],-0.66
same,log2FC,[9],-0.67
same,log2FC,[10],-1.26
same,log2FC,[11],-0.86
same,log2FC,[12],-0.54
same,log2FC,[13],-1.44
same,log2FC,[14],-0.8
same,log2FC,[15],-0.23
same,log2FC,[16],-1.44
same,log2FC,[17],-0.54
same,log2FC,[18],-0.61
same,log2FC,[19],-0.76
same,log2FC,[20],-0.83
same,log2FC,[21],-0.79
same,log2FC,[22],-0.83
same,log2FC,[23],-2.25
same,log2FC,[24],-1.53
same,log2FC,[25],-1.11
same,log2FC,[26],-0.56
same,log2FC,[27],-0.74
same,log2FC,[28],-0.99
same,log2FC,[29],-0.98
same,log2FC,[30],0.72
same,log2FC,[31],-1.13
same,log2FC,[32],-1.47
same,log2FC,[33],-1.96
same,log2FC,[34],-0.91
